Experimental findings from ChEMBL document CHEMBL3997791, “Nanomolar-Potency Aminophenyl-1,3,5-triazine Activators of the Cystic Fibrosis Transmembrane Conductance Regulator (CFTR) Chloride Channel for Prosecretory Therapy of Dry Eye Diseases” (J Med Chem, 2017) are described below.

Active and inactive are the calls of the source. The calls are words filed in the database; no cut-off is given here. Where only a bound is given, the exact number is not on record here.

Data set [1] is described as follows: Suppression of ATP-stimulated elevation of cytoplasmic calcium level in Fischer rat thyroid cells co-expressing YFP and human CFTR at 10 uM incubated for 5 mins by fluo-4 dye based fluorescence assay. As to conditions: thyroid cell. The format is ADME. Summed up:
(§1)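 FRT cells in 96-well plates loaded with Fluo-4 NW, pretreated 5 min with 10 μM compound or control; 100 μM ATP added as calcium agonist. Fluorescence followed in plate reader with syringe pumps. Representative of two to four experiment sets.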

For data set [2], the system named is Mus musculus. As to the kind of experiment: Induction of tear secretion in mouse assessed as minimum compound concentration required to show maximum effect administered as single topical dose at 1 to 3 hrs post dose by phenol red thread test. The data set is classed as functional. Summed up:
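Dose-response in mice: single ocular doses of varied amounts (down to 25 pmol) in 2.5 μL ophthalmic vehicle to both eyes, vehicle control. Tear volume by phenol red thread (10 s, lateral canthus, isoflurane anesthesia) before and at timed points after dosing; 5 mice, 10 eyes per condition.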

In data set [3] the target is T1, Anoctamin-1 (Homo sapiens) (UniProt Q5XXA6).
T1 sequence (whole entry): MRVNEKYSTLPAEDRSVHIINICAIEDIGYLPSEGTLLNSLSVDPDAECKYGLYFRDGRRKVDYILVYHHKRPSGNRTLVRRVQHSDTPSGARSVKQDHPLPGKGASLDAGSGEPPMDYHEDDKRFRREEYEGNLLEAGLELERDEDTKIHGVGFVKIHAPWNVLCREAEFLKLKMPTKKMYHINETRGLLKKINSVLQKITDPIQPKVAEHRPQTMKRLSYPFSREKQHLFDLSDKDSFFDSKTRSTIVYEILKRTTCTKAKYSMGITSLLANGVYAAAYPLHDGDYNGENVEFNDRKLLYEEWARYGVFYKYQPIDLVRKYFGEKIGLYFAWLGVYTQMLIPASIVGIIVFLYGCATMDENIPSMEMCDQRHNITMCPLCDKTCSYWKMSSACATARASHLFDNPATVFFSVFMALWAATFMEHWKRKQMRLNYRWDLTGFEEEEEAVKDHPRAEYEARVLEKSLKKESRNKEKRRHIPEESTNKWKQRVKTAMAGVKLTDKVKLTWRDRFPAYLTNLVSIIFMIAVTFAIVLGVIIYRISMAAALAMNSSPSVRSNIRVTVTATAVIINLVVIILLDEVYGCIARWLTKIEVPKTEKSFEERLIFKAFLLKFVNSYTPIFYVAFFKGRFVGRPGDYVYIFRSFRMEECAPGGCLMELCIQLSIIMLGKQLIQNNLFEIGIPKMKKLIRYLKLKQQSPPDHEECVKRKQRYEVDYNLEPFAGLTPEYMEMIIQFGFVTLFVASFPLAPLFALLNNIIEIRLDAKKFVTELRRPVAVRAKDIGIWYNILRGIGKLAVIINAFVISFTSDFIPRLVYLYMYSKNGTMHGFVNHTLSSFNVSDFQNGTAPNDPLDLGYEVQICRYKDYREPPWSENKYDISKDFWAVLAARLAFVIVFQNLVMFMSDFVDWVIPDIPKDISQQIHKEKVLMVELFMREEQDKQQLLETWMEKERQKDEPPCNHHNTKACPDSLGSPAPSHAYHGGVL
As to the kind of experiment: Activation of human TMEM16A expressed in FRT cells co-expressing YFP assessed as increase in iodide influx at 10 uM measured after 10 mins for 2 to 12 sec by fluorescence assay. The format is cell-based. Summed up: (§2)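 FRT cells stably coexpressing TMEM16A and YFP-H148Q; compound at 10 μM. Fluorescence quenching read in plate reader after iodide addition (activation) or iodide plus ATP addition (inhibition); initial rate of iodide influx computed as linear measure of channel function. Representative of two to four experiment sets.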

Data set [4] is described as follows: Solubility of the compound in phosphate buffered solution. The format is physicochemical.
For data set [5], the target named is T2, Cystic fibrosis transmembrane conductance regulator (Homo sapiens, UniProt P13569). Kind of data set: Activation of CFTR in human primary bronchial epithelial cells assessed as increase in short-circuit current up to 10 uM measured after 10 mins in absence of forskolin by voltage clamp method.
A short description of data set [6]: Chemical stability in opthalmic vehicle containing 0.3% CMC in Ringer's solution at 100 uM up to 24 hrs at 40 degC by LC-MS analysis. The data set is classed as physicochemical. In outline: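 Compound dissolved at 100 μM in ophthalmic vehicle (0.3% CMC in Ringer's solution), held 24 h at 40 °C; chemical integrity checked by LC/MS.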
The target of data set [7] is T2, Cystic fibrosis transmembrane conductance regulator. As to the kind of experiment: Activation of human CFTR expressed in forskolin-stimulated basolateral membrane permeabilized FRT cells co-expressing YFP assessed as increase in short-circuit current by voltage clamp method. The format is cell-based. In outline:
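Ussing chamber with FRT cells co-expressing human wild-type CFTR and YFP. Basolateral side had HCO3−-buffered solution and the apical side half-Cl− solution. The basolateral membrane was permeabilized with 250 µg/mL amphotericin B. Solutions were gassed with 95% O2/5% CO2 at 37 °C. A low forskolin concentration was added first, then cumulative compound additions, then maximal forskolin and 10 µM CFTRinh-172; n = 3.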

Data set [8] shares this target. As to the kind of experiment: Activation of CFTR in human primary bronchial epithelial cells assessed as increase in forskolin-stimulated short-circuit current at 0.1 uM preincubated for 10 mins followed by forskolin addition by voltage clamp method.
In data set [9] the target is T1, Anoctamin-1 (Homo sapiens). As to the kind of experiment: Inhibition of human TMEM16A expressed in FRT cells co-expressing YFP assessed as decrease in iodide influx at 10 uM measured after 10 mins for 2 to 12 sec in presence of ATP by fluorescence assay. The format is cell-based. Summed up: as §2
Data set [10] has as its system Mus musculus. As to the kind of experiment: Induction of tear secretion in mouse at 250 pmol administered as single topical dose up to 8 hrs by phenol red thread test. The format is functional. In outline: (§3)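 Mice 8–12 weeks (25–35 g); single ocular dose of 250 pmol (100 μM) in 2.5 μL vehicle (0.3% CMC in Ringer's), both eyes treated identically, vehicle control. Tear volume by phenol red thread, 10 s in lateral canthus under isoflurane, before and at set times after dosing. 5 mice, 10 eyes per condition; two-way ANOVA with Dunnett test.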

The nature of data set [11]: Metabolic stability in rat hepatic microsomes assessed as parent compound remaining at 5 uM after 15 mins in presence of NADPH by LC-MS analysis. The format is ADME, Microsome. As to conditions: liver microsomes, read-out: Stability. In outline: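 Compound at 5 μM incubated at 37 °C with rat liver microsomes (1 mg/mL) in potassium phosphate buffer with 1 mM NADPH; quenched with ice-cold EtOAc, centrifuged, supernatant analysed by LC/MS (C18, water/acetonitrile with 0.1% formic acid gradient, UV 254 nm) for parent remaining; mean ± SEM, n = 3.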

Data set [12] can be described thus: Elevation of forskolin-stimulated cAMP level in Fischer rat thyroid cells co-expressing YFP and human CFTR at 10 uM incubated for 10 mins by immunoassay. To be noted: thyroid cell. The format is ADME, cell-based. In outline:
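FRT cells expressing wild-type CFTR in 12-well plates, PBS-washed, incubated 10 min with 10 μM compound without or with 90 nM forskolin; references were forskolin alone (90 nM, 20 μM) and 20 μM forskolin + 100 μM IBMX. Lysates assayed for cAMP by immunoassay; mean ± SEM, n = 4.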

Data set [13] can be described thus: Elevation of cytoplasmic calcium level in Fischer rat thyroid cells co-expressing YFP and human CFTR at 10 uM incubated for 5 mins by fluo-4 dye based fluorescence assay. The format is ADME. To be noted: thyroid cell. In outline:
as §1

Data set [14] relates to Mus musculus. Kind of data set: Induction of tear secretion in mouse at 250 pmol administered as single topical dose after 12 to 24 hrs by phenol red thread test. The data set is classed as functional. In outline: as §3

T2 sequence (P13569 whole entry, looked up): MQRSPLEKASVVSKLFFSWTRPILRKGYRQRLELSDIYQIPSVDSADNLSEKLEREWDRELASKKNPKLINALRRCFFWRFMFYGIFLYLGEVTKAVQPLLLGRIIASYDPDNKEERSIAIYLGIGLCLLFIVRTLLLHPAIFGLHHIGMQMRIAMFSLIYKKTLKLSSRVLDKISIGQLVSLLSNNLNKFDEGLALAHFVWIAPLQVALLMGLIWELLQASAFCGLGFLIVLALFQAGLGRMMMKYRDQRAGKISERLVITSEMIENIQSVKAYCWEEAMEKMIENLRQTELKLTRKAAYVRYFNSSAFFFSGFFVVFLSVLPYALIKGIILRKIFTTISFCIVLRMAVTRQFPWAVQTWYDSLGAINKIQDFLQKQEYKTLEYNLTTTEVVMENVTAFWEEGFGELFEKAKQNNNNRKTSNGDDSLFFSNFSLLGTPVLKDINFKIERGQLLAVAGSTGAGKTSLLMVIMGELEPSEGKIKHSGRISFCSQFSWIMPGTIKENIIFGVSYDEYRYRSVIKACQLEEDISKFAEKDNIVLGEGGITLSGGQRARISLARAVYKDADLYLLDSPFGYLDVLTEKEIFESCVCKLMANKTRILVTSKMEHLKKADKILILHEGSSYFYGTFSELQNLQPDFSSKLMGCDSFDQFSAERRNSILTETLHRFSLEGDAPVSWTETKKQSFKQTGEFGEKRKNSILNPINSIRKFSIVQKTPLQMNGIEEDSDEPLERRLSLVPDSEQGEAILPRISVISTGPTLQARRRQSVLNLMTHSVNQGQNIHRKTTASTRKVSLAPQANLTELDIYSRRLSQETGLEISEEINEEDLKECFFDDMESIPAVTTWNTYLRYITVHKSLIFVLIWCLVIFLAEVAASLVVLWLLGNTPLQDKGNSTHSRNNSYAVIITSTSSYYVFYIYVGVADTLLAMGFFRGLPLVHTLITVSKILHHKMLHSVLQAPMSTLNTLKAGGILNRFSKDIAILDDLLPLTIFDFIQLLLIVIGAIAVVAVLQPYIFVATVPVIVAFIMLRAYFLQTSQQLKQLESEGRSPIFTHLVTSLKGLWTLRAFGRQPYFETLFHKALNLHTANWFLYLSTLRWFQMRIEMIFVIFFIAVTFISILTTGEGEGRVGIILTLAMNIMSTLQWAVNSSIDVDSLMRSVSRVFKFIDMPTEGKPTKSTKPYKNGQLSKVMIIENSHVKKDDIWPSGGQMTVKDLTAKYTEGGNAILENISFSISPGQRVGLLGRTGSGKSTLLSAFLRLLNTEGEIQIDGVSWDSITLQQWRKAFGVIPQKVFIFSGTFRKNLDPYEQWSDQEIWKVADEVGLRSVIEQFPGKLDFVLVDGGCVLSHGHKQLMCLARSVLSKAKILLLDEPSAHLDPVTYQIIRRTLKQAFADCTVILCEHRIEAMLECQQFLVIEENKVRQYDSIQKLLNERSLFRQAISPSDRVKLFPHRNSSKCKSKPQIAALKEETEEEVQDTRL

As for `CNc1nc(Nc2ccccc2)nc(OCC(F)(F)C(F)F)n1`, the Activity entry was “Non-Toxic” in data set [1]; 25 pmol in the data set with Mus musculus [2]; “Dose-dependent effect” in [7]; “Non-Toxic” in data set [12]; “Non-Toxic” in [13]. Moreover, the result (in [3]; in data set [5]; in the data set with Mus musculus [14]) was inactive. In addition, in data set [4], the solubility is at most 10 µM. Also, the Stability result in data set [6] is “Stable”. Further, the result (in [8]; in the data set on Mus musculus [10]) was Active. For the same molecule, the inhibition entry in data set [9] was “inactive”. Moreover, in data set [11], the remaining at […], 5 µM is below 40%.

As for `CCN(CC)c1nc(Nc2ccc3ncsc3c2)nc(OC(C(F)(F)F)C(F)(F)F)n1`, the Activity result was “Non-Toxic” in data set [1], “Dose-dependent effect” in [7], “Non-Toxic” in [12] and “Non-Toxic” in data set [13]. The result in data set [3] was inactive. For the same molecule, the solubility in data set [4] is at most 10 µM. Moreover, the inhibition entry in [9] was “inactive”.
